In general, inhibition refers to the share of the control response that was lost under treatment.

The target in test [1] is Mitogen-activated protein kinase 10 (Rattus norvegicus) (UniProt P49187). As to the kind of experiment: Inhibition of rat c-Jun N-terminal kinase-3 at 30 uM. In short, it runs like this: (§1)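 Kinase activity assayed with ATP at 100 µM, deliberately higher than usual assay ATP levels because the inhibitors are assumed ATP-competitive. Results are reported as percent inhibition of each kinase.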

The target of test [2] is RAC-alpha serine/threonine-protein kinase (Homo sapiens) (UniProt P31749). Briefly: Inhibition of human Protein kinase B alpha at 30 uM. In short, it runs like this: as §1
Test [3] deals with Mitogen-activated protein kinase 14 (Homo sapiens) (UniProt Q16539). As to the kind of experiment: Inhibition of human stress-activated protein kinase-2 alpha (p38 MAP-kinase) at 30 uM. The gist of the method:
as §1

Test [4] addresses Dual specificity mitogen-activated protein kinase kinase 1 (Homo sapiens) (UniProt Q02750). As to the kind of experiment: Inhibition of human Mitogen activated protein kinase kinase 1 (MEK1) at 30 uM. In short, it runs like this: as §1
In test [5] the target is Protein kinase C alpha type (Homo sapiens) (UniProt P17252). Briefly: Inhibition of human Protein kinase C alpha. The settings on record: concentration not given here. More on the design: concentration or dose not given beside the values.
Test [6] concerns the target cAMP-dependent protein kinase (PKA) (Homo sapiens) (UniProt P22694+P17612+P22612). As to the kind of experiment: Inhibition of human cAMP-dependent protein kinase (PKA). In kind it is protein assay. Also on record: concentration or dose not given beside the values. Particulars: concentration not given here.
In test [7] the target is Ca2+/calmodulin-dependent protein kinase II (CaM kinase II) (Rattus norvegicus) (UniProt P11275+P08413+P15791+P11730). Briefly: Inhibition of rat Calcium/calmodulin-dependent protein kinase type II at 30 uM. In kind it is protein assay. In short, it runs like this: as §1
Test [8] deals with Glycogen synthase kinase-3 beta (Homo sapiens) (UniProt P49841). As to the kind of experiment: Inhibition of human Glycogen synthase kinase-3 beta at 30 uM. In short, it runs like this:
as §1

Test [9] has as its target Mitogen-activated protein kinase 8 (Homo sapiens) (UniProt P45983). As to the kind of experiment: Inhibition of human c-Jun N-terminal kinase-1 alpha-1 at 30 uM. The gist of the method: as §1
Test [10] deals with Mitogen-activated protein kinase 9 (Homo sapiens) (UniProt P45984). Briefly: Inhibition of human c-Jun N-terminal kinase-2 alpha-2 at 30 uM. The gist of the method: as §1
In test [11] the target is Mitogen-activated protein kinase 1 (Homo sapiens) (UniProt P28482). Briefly: Inhibition of human Mitogen-activated protein kinase 2 at 30 uM. In short, it runs like this: as §1
Test [12] deals with Tyrosine-protein kinase Lck (Homo sapiens) (UniProt P06239). As to the kind of experiment: Inhibition of human lymphocyte protein tyrosine kinase Lck at 30 uM. In short, it runs like this:
as §1

The target in test [13] is RAF proto-oncogene serine/threonine-protein kinase (Homo sapiens) (UniProt P04049). As to the kind of experiment: Inhibition of human RAF proto-oncogene serine/threonine-protein kinase at 30 uM. In short, it runs like this:
as §1

Test [14] addresses Rho-associated protein kinase 2 (Homo sapiens) (UniProt O75116). As to the kind of experiment: Inhibition of human Rho-dependent protein kinase-II at 30 uM.

Sequence of RAF proto-oncogene serine/threonine-protein kinase (Homo sapiens) (P04049 whole entry): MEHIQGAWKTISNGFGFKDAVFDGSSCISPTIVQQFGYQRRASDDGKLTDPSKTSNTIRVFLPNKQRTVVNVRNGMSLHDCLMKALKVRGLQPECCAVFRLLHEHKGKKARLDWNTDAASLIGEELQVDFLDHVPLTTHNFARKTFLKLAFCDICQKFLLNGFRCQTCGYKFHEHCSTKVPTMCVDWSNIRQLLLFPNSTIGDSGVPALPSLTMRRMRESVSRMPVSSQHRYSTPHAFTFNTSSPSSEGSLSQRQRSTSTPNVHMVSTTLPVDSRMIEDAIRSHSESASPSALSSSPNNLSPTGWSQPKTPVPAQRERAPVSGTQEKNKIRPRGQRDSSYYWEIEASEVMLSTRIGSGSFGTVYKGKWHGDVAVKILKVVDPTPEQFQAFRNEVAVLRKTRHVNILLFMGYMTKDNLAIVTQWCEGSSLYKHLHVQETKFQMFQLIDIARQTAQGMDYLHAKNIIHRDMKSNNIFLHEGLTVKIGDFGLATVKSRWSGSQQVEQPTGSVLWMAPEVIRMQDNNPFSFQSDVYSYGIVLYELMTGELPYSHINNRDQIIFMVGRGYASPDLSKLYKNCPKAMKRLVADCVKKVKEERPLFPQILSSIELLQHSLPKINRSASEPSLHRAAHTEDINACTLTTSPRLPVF
Sequence of Glycogen synthase kinase-3 beta (Homo sapiens) (P49841 whole entry, looked up): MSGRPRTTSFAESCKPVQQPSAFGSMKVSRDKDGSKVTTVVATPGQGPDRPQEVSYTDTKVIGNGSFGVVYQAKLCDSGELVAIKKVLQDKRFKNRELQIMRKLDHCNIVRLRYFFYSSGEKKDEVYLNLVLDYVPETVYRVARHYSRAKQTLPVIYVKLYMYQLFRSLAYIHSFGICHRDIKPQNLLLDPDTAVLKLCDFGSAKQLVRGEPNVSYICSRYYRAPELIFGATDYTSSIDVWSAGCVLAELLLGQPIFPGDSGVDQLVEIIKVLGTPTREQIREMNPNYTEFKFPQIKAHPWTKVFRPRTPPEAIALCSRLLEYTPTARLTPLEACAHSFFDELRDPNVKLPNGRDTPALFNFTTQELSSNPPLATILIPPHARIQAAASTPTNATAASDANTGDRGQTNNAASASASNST
Sequence of Rho-associated protein kinase 2 (Homo sapiens) (O75116 whole entry, looked up): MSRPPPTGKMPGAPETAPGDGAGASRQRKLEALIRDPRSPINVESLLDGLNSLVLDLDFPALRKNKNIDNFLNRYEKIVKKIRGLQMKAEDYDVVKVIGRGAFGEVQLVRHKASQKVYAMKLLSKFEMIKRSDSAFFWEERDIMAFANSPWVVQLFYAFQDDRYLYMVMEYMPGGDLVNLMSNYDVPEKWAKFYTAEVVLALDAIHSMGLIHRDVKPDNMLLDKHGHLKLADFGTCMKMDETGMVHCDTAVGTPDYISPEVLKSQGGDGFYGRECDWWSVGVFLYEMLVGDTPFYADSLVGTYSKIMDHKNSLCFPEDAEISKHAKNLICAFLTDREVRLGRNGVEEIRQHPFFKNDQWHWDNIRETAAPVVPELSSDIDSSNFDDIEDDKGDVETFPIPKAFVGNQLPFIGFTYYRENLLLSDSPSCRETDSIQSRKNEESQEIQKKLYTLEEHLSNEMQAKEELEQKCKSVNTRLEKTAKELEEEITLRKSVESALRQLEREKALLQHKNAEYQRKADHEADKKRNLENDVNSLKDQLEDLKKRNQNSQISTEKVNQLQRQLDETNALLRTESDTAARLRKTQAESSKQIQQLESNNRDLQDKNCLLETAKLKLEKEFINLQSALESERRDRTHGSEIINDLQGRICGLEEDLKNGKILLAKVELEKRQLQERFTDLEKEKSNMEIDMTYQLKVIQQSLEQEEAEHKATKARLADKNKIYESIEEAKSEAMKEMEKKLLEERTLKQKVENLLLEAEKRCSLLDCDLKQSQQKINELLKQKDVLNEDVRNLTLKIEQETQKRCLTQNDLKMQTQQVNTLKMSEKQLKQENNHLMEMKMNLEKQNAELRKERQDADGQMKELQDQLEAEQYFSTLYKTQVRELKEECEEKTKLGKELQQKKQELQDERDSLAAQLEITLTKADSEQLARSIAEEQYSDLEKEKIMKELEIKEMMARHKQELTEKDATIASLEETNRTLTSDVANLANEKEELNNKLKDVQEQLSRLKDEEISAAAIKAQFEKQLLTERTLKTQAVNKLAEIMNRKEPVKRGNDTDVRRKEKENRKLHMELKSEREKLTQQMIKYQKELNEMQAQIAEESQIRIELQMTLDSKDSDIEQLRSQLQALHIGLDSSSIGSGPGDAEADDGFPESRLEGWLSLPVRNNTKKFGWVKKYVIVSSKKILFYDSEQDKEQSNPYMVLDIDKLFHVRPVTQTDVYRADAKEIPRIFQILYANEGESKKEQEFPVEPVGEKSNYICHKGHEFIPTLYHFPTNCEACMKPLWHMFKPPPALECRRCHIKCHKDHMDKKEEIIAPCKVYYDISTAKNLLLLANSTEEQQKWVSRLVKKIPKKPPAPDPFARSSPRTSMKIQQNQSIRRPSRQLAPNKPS
Sequence of Mitogen-activated protein kinase 14 (Homo sapiens) (Q16539 whole entry): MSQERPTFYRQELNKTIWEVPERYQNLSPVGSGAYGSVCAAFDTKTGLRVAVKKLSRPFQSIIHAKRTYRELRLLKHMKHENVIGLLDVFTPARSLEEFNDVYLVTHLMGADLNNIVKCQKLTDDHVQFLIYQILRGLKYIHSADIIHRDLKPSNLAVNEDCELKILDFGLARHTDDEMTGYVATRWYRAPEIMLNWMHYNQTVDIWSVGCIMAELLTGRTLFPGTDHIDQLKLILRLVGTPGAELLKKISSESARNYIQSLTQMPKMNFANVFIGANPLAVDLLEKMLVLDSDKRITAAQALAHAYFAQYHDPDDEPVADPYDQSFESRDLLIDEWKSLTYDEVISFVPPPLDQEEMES
Sequence of Dual specificity mitogen-activated protein kinase kinase 1 (Homo sapiens) (Q02750 whole entry): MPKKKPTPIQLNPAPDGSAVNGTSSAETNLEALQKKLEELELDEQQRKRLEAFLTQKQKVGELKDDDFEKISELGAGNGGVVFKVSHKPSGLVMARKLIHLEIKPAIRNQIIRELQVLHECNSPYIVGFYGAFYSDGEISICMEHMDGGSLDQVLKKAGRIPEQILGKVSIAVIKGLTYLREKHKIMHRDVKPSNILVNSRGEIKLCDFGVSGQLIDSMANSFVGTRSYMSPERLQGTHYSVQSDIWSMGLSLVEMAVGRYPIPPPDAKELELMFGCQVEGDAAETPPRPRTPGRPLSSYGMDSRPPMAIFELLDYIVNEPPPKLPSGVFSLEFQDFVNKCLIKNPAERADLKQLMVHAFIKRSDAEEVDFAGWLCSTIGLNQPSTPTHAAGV
Sequence of Mitogen-activated protein kinase 8 (Homo sapiens) (P45983 whole entry): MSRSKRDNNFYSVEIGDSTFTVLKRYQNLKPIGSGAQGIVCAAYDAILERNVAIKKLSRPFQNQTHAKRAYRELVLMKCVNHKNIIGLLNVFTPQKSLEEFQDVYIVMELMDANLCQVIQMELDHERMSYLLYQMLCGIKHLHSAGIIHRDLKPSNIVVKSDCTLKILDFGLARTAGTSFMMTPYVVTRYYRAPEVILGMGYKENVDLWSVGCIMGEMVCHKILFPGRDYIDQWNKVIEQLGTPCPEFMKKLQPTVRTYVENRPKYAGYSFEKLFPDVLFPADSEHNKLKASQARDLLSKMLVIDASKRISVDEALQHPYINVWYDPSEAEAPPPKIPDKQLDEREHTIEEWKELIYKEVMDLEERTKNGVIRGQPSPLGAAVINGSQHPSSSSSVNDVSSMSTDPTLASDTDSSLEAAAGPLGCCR
Sequence of Tyrosine-protein kinase Lck (Homo sapiens) (P06239 2-509 limits assumed): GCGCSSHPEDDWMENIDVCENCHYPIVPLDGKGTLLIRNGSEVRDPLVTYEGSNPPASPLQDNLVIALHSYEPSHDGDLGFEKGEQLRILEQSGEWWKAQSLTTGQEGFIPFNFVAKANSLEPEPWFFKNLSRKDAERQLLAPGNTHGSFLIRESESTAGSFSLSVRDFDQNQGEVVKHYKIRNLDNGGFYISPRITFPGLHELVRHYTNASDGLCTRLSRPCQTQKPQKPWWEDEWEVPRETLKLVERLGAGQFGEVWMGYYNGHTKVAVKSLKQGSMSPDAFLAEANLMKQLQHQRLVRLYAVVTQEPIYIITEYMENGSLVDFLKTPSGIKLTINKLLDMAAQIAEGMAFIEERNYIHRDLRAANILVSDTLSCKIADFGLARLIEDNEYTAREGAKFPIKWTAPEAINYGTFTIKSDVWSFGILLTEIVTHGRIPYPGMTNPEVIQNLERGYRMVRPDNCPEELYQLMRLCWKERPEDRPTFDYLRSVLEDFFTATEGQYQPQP

In the case of `c1ccc(Cn2cnc3c(Sc4ccccc4)ncnc32)cc1`, the inhibition in test [1] was found to be 0%; in test [2], 1%; in test [3], 64%; in test [4] it was 6%; in [5], 0%; in test [6], 0%. Moreover, the inhibition came out at 3% in [7]; 1% in test [8]; 0% in test [9]; 0% in test [10]; 0% in [11]; 0% in test [12]. Besides, the results for the inhibition in test [13] and in [14] were 0% and 1%, respectively.

In the case of `Fc1ccc(Cn2cnc3c(Sc4ccc(F)cc4)ncnc32)cc1`, the inhibition in test [1] was 0%; in [2], 0%; in test [3], 27%; in test [4] it was 3%; in test [5], 0%; in test [6] it was 0%. Further, the inhibition in [7] came to 0%; in test [8], 8%; in test [9], 0%; in test [10] it was 0%; in test [11], 0%; in [12], 16%. In addition, the inhibition in [13] and in test [14] was 0% each time.

For the molecule `Fc1ccc(CSc2[nH]cnc3ncnc2-3)cc1`, the inhibition in test [1] turned out to be 12%; in test [2], 6%; in test [3] it was 29%; in [4], 0%; in test [5], 4%; in test [7], 3%. Moreover, the inhibition in test [8] was 0%; in test [9], 0%; in test [10], 0%; in [11] it was 5%; in [12], 16%; in [13], 47%. Further, the inhibition in test [14] came to 18%.

For `Fc1ccc(C[n+]2c[nH]c3ncncc32)cc1`, the inhibition came to 12% in [1]; 8% in [2]; 5% in test [3]; 0% in test [4]; 15% in test [5]; 0% in test [6]. Also, the inhibition worked out at 5% in test [7]; 10% in test [8]; 0% in test [9]; 0% in test [10]; 4% in [11]; 13% in test [12]. Besides, the inhibition in test [13] was found to be 7%; in [14], 4%.

As for `Cn1c(-c2ccc(S(C)(=O)=O)cc2)nc2c(Sc3ccccc3)ncnc21`, the inhibition in test [1] amounted to 7%; in [2], 14%; in test [3], 36%; in test [4] it was 4%; in test [5], 18%; in test [6], 11%. Further, the inhibition in [7] is 8%; in test [8] it was 0%; in [9] it was 1%; in test [10] it was 8%; in test [11], 3%; in test [12], 16%. Besides, the results for the inhibition in [13] and in [14] were 10% and 5%, respectively.

Regarding `c1ccc(Sc2[nH]cnc3nccc2-3)cc1`, the inhibition is 0% in test [1]; 0% in test [2]; 56% in test [3]; 41% in test [4]; 23% in [5]; 0% in test [6]. Moreover, the inhibition was found to be 6% in test [7]; 11% in test [8]; 0% in test [9]; 0% in test [10]; 4% in test [11]; 56% in test [12]. Moreover, the inhibition in test [13] is 22%; in test [14], 36%.

With `c1ccc(Sc2ncnc3[nH]cnc23)cc1`, the inhibition in test [1] turned out to be 0%; in [2], 0%; in test [3], 54%; in [4] it was 0%; in test [5], 3%; in [6] it was 8%. The inhibition in [7] came to 0%; in test [8] it was 1%; in test [9], 0%; in [10], 0%; in test [11], 13%; in [12], 5%. The inhibition turned out to be 6% in test [13] and 33% in test [14].

Regarding `c1ccc(Oc2ncnc3[nH]cnc23)cc1`, the inhibition is 0% in test [1]; 0% in test [2]; 12% in test [3]; 1% in [4]; 8% in test [5]; 11% in test [6]. Further, the inhibition in test [7] came to 0%; in [8], 0%; in test [9] it was 1%; in test [10], 1%; in test [11], 6%; in test [12] it was 11%. Further, the inhibition in test [13] came out at 3%; in test [14], 16%.

Consider `Fc1ccc(Cn2cnc3c(Sc4ccccc4)ncnc32)cc1`, for which the inhibition in [1] turned out to be 0%; in test [2], 13%; in test [3] it was 67%; in test [4], 1%; in test [5], 0%; in test [6] it was 0%. Moreover, the inhibition turned out to be 0% in test [7]; 0% in test [8]; 0% in test [9]; 0% in [10]; 0% in test [11]; 12% in test [12]. Also, the inhibition worked out at 0% in [13] and 2% in [14].

Take `Cn1cnc2c(-c3ccc(F)cc3)ncnc21`: the inhibition is 14% in [1]; 0% in test [2]; 16% in [3]; 1% in test [4]; 8% in [5]; 0% in test [6]. Besides, the inhibition in test [7] stood at 12%; in [8], 3%; in test [9], 5%; in test [10], 3%; in [11] it was 0%; in [12], 5%. In addition, the results for the inhibition in [13] and in [14] were 9% and 10%, respectively.

In the case of `Cn1cnc2c(SCc3ccc(F)cc3)ncnc21`, the inhibition is 9% in test [1]; 11% in test [2]; 21% in test [3]; 7% in [4]; 12% in test [5]; 0% in [6]. For the same molecule, the inhibition in [7] was determined as 5%; in test [8] it was 14%; in test [9], 10%; in test [10] it was 6%; in [11], 8%; in test [12], 5%. Besides, the inhibition in test [13] stood at 16%; in [14], 6%.

`Nc1ncnc2c1ncn2Cc1ccccc1`: the inhibition in test [1] is 17%; in test [2] it was 0%; in test [3] it was 7%; in [4], 7%; in test [5], 2%; in test [6] it was 1%. For the same molecule, the inhibition in test [7] worked out at 0%; in [8], 7%; in test [9], 1%; in test [10] it was 0%; in test [11] it was 11%; in [12], 19%. The inhibition in test [13] was 25%; in test [14] it was 5%.

Turning to `Cn1c(Br)nc2c(Sc3ccccc3)ncnc21`, the inhibition turned out to be 0% in [1]; 1% in test [2]; 23% in test [3]; 0% in test [4]; 5% in test [5]; 0% in [6]. In addition, the inhibition was 0% in [7]; 19% in test [8]; 0% in [9]; 0% in test [10]; 0% in test [11]; 23% in [12]. The inhibition in test [13] and in [14] was 0% in each case.

In the case of `Cn1c(-c2ccccc2)nc2c(-c3ccc(F)cc3)ncnc21`, the inhibition turned out to be 12% in test [1]; 31% in test [2]; 23% in test [3]; 5% in test [4]; 17% in [5]; 0% in test [6]. The inhibition in test [7] worked out at 5%; in test [8] it was 26%; in test [9], 2%; in test [10], 8%; in test [11] it was 1%; in [12], 17%. For the same molecule, the inhibition was 24% in test [13] and 0% in test [14].

Source of the values: ChEMBL document CHEMBL1141882, “Synthesis and biological testing of purine derivatives as potential ATP-competitive kinase inhibitors” (J Med Chem, 2005).
